# Test system: HEK-293T
# Assay: Multiplex assay against HEK293T
# Assay type: toxicity, cell-based
# Conditions: human
# Summary of the method: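 At seeding, live cells were stained with Hoechst33342, BioTracker Green Microtubule Cytoskeleton Dye, MitoTracker Red and Annexin V Alexa Fluor 680. After compound addition they were imaged on a CQ1 microscope at 37°C and 5% CO2, and CellPathfinder machine-learning gating sorted them into Hoechst high-intensity objects or normal cells, with normal cells further split into healthy, pyknosed or fragmented nuclei and pyknosed cells into mitotic or apoptotic. Tubulin, mitochondrial-mass and membrane-permeability phenotypes are given as per cents of cells with healthy nuclei.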
# [1] = 12 h, 1 µM, compound concentration 1 uM, replicate 1
# [2] = 12 h, 1 µM, compound concentration 1 uM, replicate 2
# [3] = 12 h, 10 µM, compound concentration 10 uM, replicate 1
# [4] = 12 h, 10 µM, compound concentration 10 uM, replicate 2
# [5] = 24 h, 1 µM, compound concentration 1 uM, replicate 1
# [6] = 24 h, 1 µM, compound concentration 1 uM, replicate 2
# [7] = 24 h, 10 µM, compound concentration 10 uM, replicate 1
# [8] = 24 h, 10 µM, compound concentration 10 uM, replicate 2
# [9] = 48 h, 1 µM, compound concentration 1 uM, replicate 1
# [10] = 48 h, 1 µM, compound concentration 1 uM, replicate 2
# [11] = 48 h, 10 µM, compound concentration 10 uM, replicate 1
# [12] = 48 h, 10 µM, compound concentration 10 uM, replicate 2
smiles,measurement,setting,value
CC(C)C[C@H](CO)Nc1nc(S[C@@H](C)c2ccccc2)nc2nc(N)sc12 [AZD-8797],Population Apoptotic (%),[1],39%
same,Population Fragmented Nuclei (%),[1],2%
same,Population Healthy Nuclei (%),[1],81%
same,Population Hoechst High Intensity Objects (%),[1],4%
same,Population Membrane Permeable-Phenotype (%),[1],0%
same,Population Mitochondria Different-Phenotype (%),[1],44%
same,Population Mitotic Cells (%),[1],60%
same,Population Normal (%),[1],95%
same,Population Pyknosed Nuclei (%),[1],15%
same,Population Tubulin-Different-Phenotype (%),[1],27%
same,Total Cell Count,[1],326
same,Population Apoptotic (%),[2],46%
same,Population Fragmented Nuclei (%),[2],8%
same,Population Healthy Nuclei (%),[2],72%
same,Population Hoechst High Intensity Objects (%),[2],7%
same,Population Mitochondria Different-Phenotype (%),[2],57%
same,Population Mitotic Cells (%),[2],53%
same,Population Normal (%),[2],92%
same,Population Pyknosed Nuclei (%),[2],18%
same,Population Tubulin-Different-Phenotype (%),[2],22%
same,Total Cell Count,[2],356
same,Population Apoptotic (%),[3],65%
same,Population Fragmented Nuclei (%),[3],9%
same,Population Healthy Nuclei (%),[3],71%
same,Population Hoechst High Intensity Objects (%),[3],10%
same,Population Membrane Permeable-Phenotype (%),[3],0%
same,Population Mitochondria Different-Phenotype (%),[3],70%
same,Population Mitotic Cells (%),[3],34%
same,Population Normal (%),[3],89%
same,Population Pyknosed Nuclei (%),[3],18%
same,Population Tubulin-Different-Phenotype (%),[3],56%
same,Total Cell Count,[3],279
same,Population Apoptotic (%),[4],67%
same,Population Fragmented Nuclei (%),[4],6%
same,Population Healthy Nuclei (%),[4],75%
same,Population Mitochondria Different-Phenotype (%),[4],75%
same,Population Mitotic Cells (%),[4],32%
same,Population Tubulin-Different-Phenotype (%),[4],39%
same,Total Cell Count,[4],345
same,Population Apoptotic (%),[5],37%
same,Population Fragmented Nuclei (%),[5],7%
same,Population Healthy Nuclei (%),[5],76%
same,Population Hoechst High Intensity Objects (%),[5],3%
same,Population Membrane Permeable-Phenotype (%),[5],0%
same,Population Mitochondria Different-Phenotype (%),[5],25%
same,Population Mitotic Cells (%),[5],62%
same,Population Normal (%),[5],97%
same,Population Pyknosed Nuclei (%),[5],15%
same,Population Tubulin-Different-Phenotype (%),[5],16%
same,Total Cell Count,[5],400
same,Population Apoptotic (%),[6],45%
same,Population Healthy Nuclei (%),[6],81%
same,Population Hoechst High Intensity Objects (%),[6],5%
same,Population Mitochondria Different-Phenotype (%),[6],42%
same,Population Mitotic Cells (%),[6],54%
same,Population Normal (%),[6],94%
same,Population Pyknosed Nuclei (%),[6],11%
same,Population Tubulin-Different-Phenotype (%),[6],14%
same,Total Cell Count,[6],421
same,Population Apoptotic (%),[7],54%
same,Population Fragmented Nuclei (%),[7],8%
same,Population Healthy Nuclei (%),[7],73%
same,Population Hoechst High Intensity Objects (%),[7],9%
same,Population Membrane Permeable-Phenotype (%),[7],0%
same,Population Mitochondria Different-Phenotype (%),[7],64%
same,Population Mitotic Cells (%),[7],45%
same,Population Normal (%),[7],90%
same,Population Pyknosed Nuclei (%),[7],17%
same,Population Tubulin-Different-Phenotype (%),[7],39%
same,Total Cell Count,[7],346
same,Population Apoptotic (%),[8],51%
same,Population Fragmented Nuclei (%),[8],9%
same,Population Healthy Nuclei (%),[8],77%
same,Population Hoechst High Intensity Objects (%),[8],8%
same,Population Mitochondria Different-Phenotype (%),[8],71%
same,Population Mitotic Cells (%),[8],48%
same,Population Normal (%),[8],91%
same,Population Pyknosed Nuclei (%),[8],12%
same,Population Tubulin-Different-Phenotype (%),[8],36%
same,Total Cell Count,[8],393
same,Population Apoptotic (%),[9],43%
same,Population Fragmented Nuclei (%),[9],15%
same,Population Healthy Nuclei (%),[9],78%
same,Population Hoechst High Intensity Objects (%),[9],1%
same,Population Membrane Permeable-Phenotype (%),[9],0%
same,Population Mitochondria Different-Phenotype (%),[9],16%
same,Population Mitotic Cells (%),[9],56%
same,Population Normal (%),[9],98%
same,Population Pyknosed Nuclei (%),[9],6%
same,Population Tubulin-Different-Phenotype (%),[9],10%
same,Total Cell Count,[9],663
same,Population Apoptotic (%),[10],24%
same,Population Fragmented Nuclei (%),[10],12%
same,Population Healthy Nuclei (%),[10],79%
same,Population Hoechst High Intensity Objects (%),[10],3%
same,Population Membrane Permeable-Phenotype (%),[10],1%
same,Population Mitochondria Different-Phenotype (%),[10],24%
same,Population Mitotic Cells (%),[10],75%
same,Population Normal (%),[10],96%
same,Population Pyknosed Nuclei (%),[10],8%
same,Population Tubulin-Different-Phenotype (%),[10],13%
same,Total Cell Count,[10],681
same,Population Apoptotic (%),[11],60%
same,Population Fragmented Nuclei (%),[11],16%
same,Population Healthy Nuclei (%),[11],72%
same,Population Hoechst High Intensity Objects (%),[11],7%
same,Population Membrane Permeable-Phenotype (%),[11],0%
same,Population Mitochondria Different-Phenotype (%),[11],57%
same,Population Mitotic Cells (%),[11],39%
same,Population Normal (%),[11],92%
same,Population Pyknosed Nuclei (%),[11],11%
same,Population Tubulin-Different-Phenotype (%),[11],28%
same,Total Cell Count,[11],416
same,Population Apoptotic (%),[12],52%
same,Population Fragmented Nuclei (%),[12],15%
same,Population Healthy Nuclei (%),[12],75%
same,Population Hoechst High Intensity Objects (%),[12],6%
same,Population Mitochondria Different-Phenotype (%),[12],52%
same,Population Mitotic Cells (%),[12],47%
same,Population Normal (%),[12],93%
same,Population Pyknosed Nuclei (%),[12],8%
same,Population Tubulin-Different-Phenotype (%),[12],21%
same,Total Cell Count,[12],530
